From publication PMC3680915 (Biochemistry, 2013)
pIC50: −log10 of the molar value. Entries after “also recorded” stand apart in the source; their conditions may differ.

Assays:
Format in all cases: biochemical, bovine
[1] = target: T1, NADH:ubiquinone oxidoreductase (complex I) (Bos taurus, UniProt P25708); test: NADH:APAD+ transhydrogenation
[2] = target: T1, NADH:ubiquinone oxidoreductase (complex I); test: NADH:FeCN oxidoreduction; conditions: 0.1 mM NADH, 1 mM FeCN, pH 7.5, 32 °C
[3] = target: T1, NADH:ubiquinone oxidoreductase (complex I); test: NADH:HAR oxidoreduction
[4] = target: T1, NADH:ubiquinone oxidoreductase (complex I); test: Kinetic isotope effect in NAD; conditions: 1 mM FeCN, pH 7.5, 32 °C
[5] = target: T1, NADH:ubiquinone oxidoreductase (complex I); test: Kinetic isotope effect in NAD; conditions: 3.5 mM HAR, pH 7.5, 32 °C
Method in brief: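 Bovine heart complex I with hexaammineruthenium(III) as acceptor, at 32 °C. Donor concentration series used NADH, [4R-2H]NADH, [4S-2H]NADH, APADH and [4S-2H]APADH in 20 mM Tris-HCl pH 7.5. pH dependence was measured with NADH versus [4S-2H]NADH at 0.1 mM. Reactions were enzyme-initiated and read at 340–380 nm (ε 4.81 mM–1 cm–1). Background-subtracted initial rates over ~15 s; mean of ≥3 measurements.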

SMILES | IC50 for inhibition of the APAD+ reaction ([1]; 0.1 mM NADH, 1 mM APAD+, pH 7.5, 32 °C) | IC50 for inhibition of the FeCN reaction [2] | IC50 for inhibition of the HAR reaction ([3]; 0.1 mM NADH, 3.5 mM HAR, pH 7.5, 32 °C) | KIE in the APAD(H/D):FeCN reaction [4] | KIE in the APAD(H/D):HAR reaction [5] | pIC50 [1] | IC50 for inhibition of the FeCN reaction ([2]; listed as Adenosine) | pIC50 [3]
NC(=O)c1ccc[n+]([C@@H]2O[C@H](COP(=O)([O-])O)[C@@H](O)[C@H]2O)c1 [NMN^+, nicotinamide mononucleotide] | does not inhibit; also recorded: no inhibition | does not inhibit; also recorded: no inhibition | does not inhibit; also recorded: no inhibition |  |  |  |  | 
[2H]C1C=CN(C2OC(COP(=O)(O)OP(=O)(O)OCC3OC(n4cnc5c(N)ncnc54)C(O)C3O)C(O)C2O)C=C1C(C)=O (stereo not drawn) [S-APADD, [4S-^2H]APADH] |  |  |  | ~6.5 | ~3.5 |  |  | 
Nc1ncnc2c1ncn2[C@@H]1O[C@H](CO)[C@@H](O)[C@H]1O [adenosine] |  | no inhibition ^b |  |  |  | 2.00 | no discernible inhibition | 2.15
